Assay results from ChEMBL document CHEMBL1671628, “Cell density and cell aging as factors modulating antifungal resistance of Candida albicans biofilms” (2008).
Converted amounts (≈) assume the structure as drawn.

What was measured:
Candida albicans [1] = experiment: Antifungal activity against 10^8 cells/ml Candida albicans SC5314 planktonic cells by XTT reduction assay; format: functional
Procedure, shortened: (§1)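 High-density planktonic suspensions (10^7 or 10^8 cells/ml) added to serially double-diluted drugs as in the NCCLS setup, run in parallel in RPMI 1640 + 2% glucose and YNB + 100 mM glucose. Viability read by XTT (1 mg/ml) with menadione (0.4 mM stock, 5:1), 3 h dark at 37°C, A490 minus blank wells. MIC50 = lowest concentration giving 50% reduction versus drug-free control.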

Candida albicans [2] = experiment: Antifungal activity against 10^7 cells/ml Candida albicans ATCC 90028 planktonic cells by XTT reduction assay; format: functional; procedure, shortened: as §1
Candida albicans [3] = experiment: Antifungal activity against 10^3 cells/ml Candida albicans SC5314 by NCCLS method; format: functional
Procedure, shortened: (§2)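 Planktonic broth microdilution per NCCLS (CLSI): inoculum from 24-h SDA cultures adjusted to 0.5 McFarland at 520 nm, diluted in RPMI 1640 to about 0.5 × 10^3 to 2.5 × 10^3 cells/ml. Cells exposed to twofold drug dilutions, incubated 35°C for 48 h, then MIC read. Three separate occasions.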

Candida albicans [4] = experiment: Antifungal activity against 10^5 cells/ml Candida albicans ATCC 90028 by EUCAST method; format: functional
Procedure, shortened: (§3)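 EUCAST AFST planktonic broth microdilution: RPMI 1640 plus 2% glucose, inoculum 0.5 × 10^5 to 2.5 × 10^5 cells/ml, twofold drug dilutions. Performed on three different occasions.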

Candida albicans [5] = experiment: Antifungal activity against 24 hrs cultures of 10^7 cells/ml Candida albicans BF-1 biofilms by XTT reduction method; format: functional
Procedure, shortened: (§4)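 Washed late-exponential cells at 1 × 10^7 cells/ml in YNB + 100 mM glucose were adhered 1.5 h at 37°C with shaking at 75 rpm, washed, then grown 24 or 48 h at 37°C, 75 rpm. Biofilms were washed and exposed 24 or 48 h at 37°C to twofold dilutions in RPMI + 2% glucose. Read by XTT at A490. MIC50 is 50% reduction vs drug-free control. Three experiments, four replicates.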

Candida albicans [6] = experiment: Antifungal activity against 10^3 cells/ml Candida albicans ATCC 90028 by NCCLS method; format: functional; procedure, shortened: as §2
Candida albicans [7] = experiment: Antifungal activity against 10^3 cells/ml wild-type Candida albicans BF-1 by NCCLS method; format: functional; procedure, shortened: as §2
Candida albicans [8] = experiment: Antifungal activity against 24 hrs cultures of 10^7 cells/ml Candida albicans ATCC 90028 biofilms by XTT reduction method; format: functional; procedure, shortened: as §4
Candida albicans [9] = experiment: Antifungal activity against 48 hrs cultures of 10^7 cells/ml Candida albicans BF-1 biofilms by XTT reduction method; format: functional; procedure, shortened: as §4
Candida albicans [10] = experiment: Antifungal activity against 24 hrs cultures of 10^7 cells/ml Candida albicans SC5314 biofilms by XTT reduction assay; format: functional; conditions: SC5314, 24 h; procedure, shortened: as §4
Candida albicans [11] = experiment: Antifungal activity against 10^8 cells/ml Candida albicans ATCC 90028 planktonic cells by XTT reduction assay; format: functional; procedure, shortened: as §1
Candida albicans [12] = experiment: Antifungal activity against 24 hrs cultures of 10^7 cells/ml biofilm-derived Candida albicans BF-1 planktonic cells hrs by XTT reduction method; format: functional
Procedure, shortened: (§5)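 Biofilms grown 24 or 48 h from 1 × 10^7 cells/ml were washed, scraped and transferred into plates of twofold serially diluted drugs. They were incubated 24 or 48 h. MIC was read by XTT reduction (3 h at 37°C in the dark, A490 minus blank) as 50% reduction vs drug-free control.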

Candida albicans [13] = experiment: Antifungal activity against 48 hrs cultures of 10^8 cells/ml wild-type Candida albicans BF-1 biofilms by XTT reduction assay; conditions: BF-1, 48 h
Candida albicans [14] = experiment: Antifungal activity against 24 hrs cultures of 10^7 cells/ml Candida albicans BF-1 planktonic cells by XTT reduction method; format: functional
Procedure, shortened: (§6)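 Age-matched planktonic cultures were grown from the same 1 × 10^7 cells/ml YNB + 100 mM glucose suspension under the biofilm conditions for 24 or 48 h. They were tested against twofold drug dilutions by XTT reduction (3 h at 37°C in the dark, A490 minus blank). MIC50 is 50% reduction vs drug-free control.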

Candida albicans [15] = experiment: Antifungal activity against 24 hrs cultures of 10^7 cells/ml Candida albicans ATCC 90028 biofilms by XTT reduction assay; format: functional; procedure, shortened: as §4
Candida albicans [16] = experiment: Antifungal activity against 48 hrs cultures of 10^7 cells/ml Candida albicans ATCC 90028 planktonic cells by XTT reduction method; format: functional; procedure, shortened: as §6
Candida albicans [17] = experiment: Antifungal activity against 10^8 cells/ml wild-type Candida albicans BF-1 planktonic cells by XTT reduction assay; format: functional
Procedure, shortened: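 Planktonic suspensions at 1 × 10^8 cells/ml added to twofold serial drug dilutions in 96-well plates (NCCLS format). Run in parallel in RPMI 1640 + 2% glucose and YNB + 100 mM glucose. Readout by XTT reduction: XTT–menadione in PBS, 3 h at 37°C in the dark, A490 minus blank. MIC50 is 50% reduction vs drug-free control.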

Candida albicans [18] = experiment: Antifungal activity against 24 hrs cultures of 10^7 cells/ml Candida albicans ATCC 90028 planktonic cells by XTT reduction method; format: functional
Procedure, shortened: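 Standard 1 × 10^7 cells/ml suspension in YNB + 100 mM glucose propagated planktonically 24 h alongside age-matched biofilms, then exposed to twofold drug dilutions. Metabolic activity read by XTT–menadione reduction, 3 h dark, 37°C, A490 background-subtracted. MIC50 is the 50% reduction point versus drug-free control.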

Candida albicans [19] = experiment: Antifungal activity against 48 hrs cultures of 10^8 cells/ml Candida albicans ATCC 90028 biofilms by XTT reduction assay; conditions: ATCC 90028, 48 h
Candida albicans [20] = experiment: Antifungal activity against 24 hrs cultures of 10^7 cells/ml biofilm-derived Candida albicans ATCC 90028 planktonic cells hrs by XTT reduction method; format: functional
Procedure, shortened: (§7)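 Biofilms grown from 1 × 10^7 cells/ml (YNB + 100 mM glucose, 1.5 h adherence, 37°C, 75 rpm) for 24 or 48 h, washed, scraped and moved to wells of serially double-diluted drugs. Incubated with drug 24 or 48 h, then XTT–menadione read at 490 nm. MIC50 = 50% reduction versus drug-free control.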

Candida albicans [21] = experiment: Antifungal activity against 24 hrs cultures of 10^7 cells/ml wild-type Candida albicans BF-1 biofilms by XTT reduction assay; format: functional; procedure, shortened: as §4
Candida albicans [22] = experiment: Antifungal activity against 10^7 cells/ml wild-type Candida albicans BF-1 planktonic cells by XTT reduction assay; format: functional; procedure, shortened: as §1
Candida albicans [23] = experiment: Antifungal activity against 48 hrs cultures of 10^7 cells/ml Candida albicans ATCC 90028 biofilms by XTT reduction method; format: functional; procedure, shortened: as §4
Candida albicans [24] = experiment: Antifungal activity against 48 hrs cultures of 10^7 cells/ml biofilm-derived Candida albicans BF-1 planktonic cells hrs by XTT reduction method; format: functional; procedure, shortened: as §7
Candida albicans [25] = experiment: Antifungal activity against 48 hrs cultures of 10^7 cells/ml biofilm-derived Candida albicans ATCC 90028 planktonic cells hrs by XTT reduction method; format: functional; procedure, shortened: as §5
Candida albicans [26] = experiment: Antifungal activity against 10^5 cells/ml wild-type Candida albicans BF-1 by EUCAST method; format: functional; procedure, shortened: as §3
Candida albicans [27] = experiment: Antifungal activity against 48 hrs cultures of 10^7 cells/ml Candida albicans BF-1 planktonic cells by XTT reduction method; format: functional; procedure, shortened: as §6
Candida albicans [28] = experiment: Ratio of MIC for 10^8 cells/ml wild-type Candida albicans BF-1 to MIC for 10^7 cells/ml wild-type Candida albicans BF-1 grown as planktonic cells; format: functional; procedure, shortened: as §1
Candida albicans [29] = experiment: Antifungal activity against 48 hrs cultures of 10^7 cells/ml Candida albicans ATCC 90028 biofilms by XTT reduction assay; format: functional; procedure, shortened: as §4
Candida albicans [30] = experiment: Antifungal activity against 48 hrs cultures of 10^7 cells/ml wild-type Candida albicans BF-1 biofilms by XTT reduction assay; format: functional; procedure, shortened: as §4

Molecule	MIC (Candida albicans [1])	MIC (Candida albicans [2])	MIC (Candida albicans [3])	MIC (Candida albicans [4])	MIC (Candida albicans [5]; BF-1, 24 h)	MIC (Candida albicans [6])	MIC (Candida albicans [7])	MIC (Candida albicans [8]; ATCC 90028, 24 h)	MIC (Candida albicans [9]; BF-1, 48 h)	MIC (Candida albicans [10])	MIC (Candida albicans [11])	MIC (Candida albicans [12]; BF-1, 24 h)	MIC (Candida albicans [13])	MIC (Candida albicans [14]; BF-1, 24 h)	MIC (Candida albicans [15]; ATCC 90028, 24 h)	MIC (Candida albicans [16]; ATCC 90028, 48 h)	MIC (Candida albicans [17])	MIC (Candida albicans [22])	MIC (Candida albicans [26])	Ratio (Candida albicans [28])	other results
Nc1nc(=O)[nH]cc1F [FLUCYTOSINE]	> 420 µg/mL	6.5 µg/mL (≈ 50.4 µM)	0.8 µg/mL (≈ 6.2 µM)	0.8 µg/mL (≈ 6.2 µM)	> 420 µg/mL	0.8 µg/mL (≈ 6.2 µM)	0.8 µg/mL (≈ 6.2 µM)	> 420 µg/mL	> 420 µg/mL	> 420 µg/mL	> 420 µg/mL	> 420 µg/mL	> 420 µg/mL	> 420 µg/mL	> 420 µg/mL	> 420 µg/mL	> 420 µg/mL	6.5 µg/mL (≈ 50.4 µM)	0.8 µg/mL (≈ 6.2 µM)	>1000	MIC (Candida albicans [18]; ATCC 90028, 24 h): > 420 µg/mL; MIC (Candida albicans [19]): > 420 µg/mL; MIC (Candida albicans [20]; ATCC 90028, 24 h): > 420 µg/mL; MIC (Candida albicans [21]; BF-1, 24 h): > 420 µg/mL; MIC (Candida albicans [23]; ATCC 90028, 48 h): > 420 µg/mL; MIC (Candida albicans [24]; BF-1, 48 h): > 420 µg/mL; MIC (Candida albicans [25]; ATCC 90028, 48 h): > 420 µg/mL; MIC (Candida albicans [27]; BF-1, 48 h): > 420 µg/mL
CC(=O)N1CCN(c2ccc(OCC3COC(Cn4ccnc4)(c4ccc(Cl)cc4Cl)O3)cc2)CC1 (stereo unspecified) [KETOCONAZOLE]	> 64 µg/mL	8 µg/mL (≈ 15.1 µM)	0.125 µg/mL (≈ 0.235 µM)	0.125 µg/mL (≈ 0.235 µM)	> 64 µg/mL	0.125 µg/mL (≈ 0.235 µM)	0.125 µg/mL (≈ 0.235 µM)	> 64 µg/mL	> 64 µg/mL	> 64 µg/mL	64 µg/mL (≈ 120 µM)	> 64 µg/mL	> 64 µg/mL	16 µg/mL (≈ 30.1 µM)	64 µg/mL (≈ 120 µM)	> 64 µg/mL	> 64 µg/mL	16 µg/mL (≈ 30.1 µM)	0.125 µg/mL (≈ 0.235 µM)	256	MIC (Candida albicans [18]; ATCC 90028, 24 h): 8 µg/mL (≈ 15.1 µM); MIC (Candida albicans [19]): 64 µg/mL (≈ 120 µM); MIC (Candida albicans [20]; ATCC 90028, 24 h): > 64 µg/mL; MIC (Candida albicans [21]; BF-1, 24 h): > 64 µg/mL; MIC (Candida albicans [23]; ATCC 90028, 48 h): > 64 µg/mL; MIC (Candida albicans [24]; BF-1, 48 h): > 64 µg/mL; MIC (Candida albicans [25]; ATCC 90028, 48 h): > 64 µg/mL; MIC (Candida albicans [27]; BF-1, 48 h): > 64 µg/mL
NYSTATIN	–	2 µg/mL	–	1 µg/mL	–	1 µg/mL	2 µg/mL	–	–	–	8 µg/mL	–	–	–	–	–	16 µg/mL	2 µg/mL	2 µg/mL	8	MIC (Candida albicans [5]): 32 µg/mL; MIC (Candida albicans [8]): 16 µg/mL; MIC (Candida albicans [9]): 32 µg/mL; MIC (Candida albicans [12]): 4 µg/mL; MIC (Candida albicans [14]): 4 µg/mL; MIC (Candida albicans [15]): 16 µg/mL; MIC (Candida albicans [29]): 16 µg/mL; MIC (Candida albicans [16]): 8 µg/mL; MIC (Candida albicans [18]): 2 µg/mL; MIC (Candida albicans [30]): 32 µg/mL; MIC (Candida albicans [20]): 2 µg/mL; MIC (Candida albicans [21]): 32 µg/mL; MIC (Candida albicans [23]): 16 µg/mL; MIC (Candida albicans [24]): 16 µg/mL; MIC (Candida albicans [25]): 8 µg/mL; MIC (Candida albicans [27]): 16 µg/mL
